Variants at the floor of the assay were thinned out.
B1: tRNA (parent)
chain: GUUCCGUUGGCGUAAUGGUAACGCGUCUCCCUCCUAAGGAGAAGACUGCGGGUUCGAGUCCCGUACGGAACG

Variants of: B1
Assay: yeast fitness relative to wild type (ratio to wild type); higher = fitter; tRNA-Arg(CCU), competitive growth, 37 C, YPD
In short: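 Amplicons of the tRNA-Arg(CCU) gene were sequenced, 100-nucleotide paired-end, from the start population and from each end population of a pooled yeast competition. The competition, in six parallel replicates, lasted 24 hours in YPD at 37°C. Fitness relative to wild type was calculated from changes in genotype frequencies. Genotypes had to have ≥ 100 starting reads, and estimates < 0.5 were set to 0.5.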

Variant | yeast fitness
C4U G10A C24U C46G G58A | ≤ 0.5
C4U G18A C22U A40C G68C | 0.591
C4U C31U A37U | 0.617
C4U G12C A45C C49U | ≤ 0.5
C4U C66G A70U | 0.608
C4U G18C G38A A40C A65G | ≤ 0.5
C4U G23C C49A G68C | ≤ 0.5
C4U C62G G67A | ≤ 0.5
C4U C29U C31U U59C | ≤ 0.5
C4U G12A C62G | 0.53
C4U C24A C30G | 0.554
C4U G6C A14U C24G G58C | 0.531
C4U G10A G12A | 0.653
C4U C30A U35C | 0.77
C4U G9C G18A C29G C31U U32C G50C | ≤ 0.5
C4U C22G G56A | 0.76
C4U G12A C27G C34A C49G | ≤ 0.5
C4U C31G A37G | 0.526
C4U G18C A45C | ≤ 0.5
C4U C22U C31A U32C A43U | ≤ 0.5
C4U C24A C55A C62U A65C | ≤ 0.5
C4U C34G G52A A69C | ≤ 0.5
C4U C31U C55G A70C | ≤ 0.5
C4U C60A | 0.532

Variant | yeast fitness
C4U C60G | 0.671
C4U C31U A37C C66U A69U | ≤ 0.5
C4U G10C G23A U26C A43G U53A | ≤ 0.5
C4U C24U A69C | 0.677
C4U C34A G56A C60G | ≤ 0.5
C4U C46U C62U | 0.806
C4U G9A C24G A37C G41A A57U | ≤ 0.5
C4U C24U G56C | 0.505
C4U G9A C29A U53A | ≤ 0.5
C4U G18C G51A C66A | ≤ 0.5
C4U C49A A65U | 0.583
C4U C31U C61U G68C | ≤ 0.5
C4U C30A A45U | 0.77
C4U G9A A40U | 1.05
C4U C55G A65G | ≤ 0.5
C4U G10A G12A A42U | ≤ 0.5
C4U G12A G48C | 0.648
C4U G9A C11U C34A C55A A65C | ≤ 0.5
C4U C30U C31G C62U | 0.766
C4U C27A A40C | ≤ 0.5
C4U C31U A69C | 0.669
C4U G9C A45G C61A | ≤ 0.5
C4U C24A A57G A70C | ≤ 0.5
C4U C49G G50C | ≤ 0.5

Variant | yeast fitness
C4U G25A G41A G56C A65C | ≤ 0.5
C4U C30A C55G | 0.549
C4U G9C C33G C49A A70G | ≤ 0.5
C4U C27U C29G A42C | ≤ 0.5
C4U C46U A70G | 0.772
C4U G12C C46U G50A | 0.608
C4U G18C A45U C49U | ≤ 0.5
C4U C34A C62U | 0.566
C4U G25A G48C | 0.62
C4U G6A A20C C60G A65U A69G | ≤ 0.5
C4U C30A A57G | 0.806
C4U G10A U13C C24U | 0.741
C4U C24U U28C C30A | 0.636
C4U G6A C31U C34U | ≤ 0.5
C4U C24A C60A | 0.724
C4U G10A C30U C49G G68A | 0.585
C4U G9C C24U C30G G51A C60U G67A | ≤ 0.5
C4U C31G A42C C66U | ≤ 0.5
C4U G9A C22G C24U A42U U64A G67A | 0.572
C4U G9A A15U A20C C27A A65U | 0.768
C4U G10A C24U G67A | 0.751
C4U C22G C60G | ≤ 0.5
C4U C46G C55U | 0.576
C4U G18C A57U C62U U64A G68C | ≤ 0.5

Variant | yeast fitness
C4U C33G U47G | 0.591
C4U C22G G50C | 0.533
C4U G6A A14C A65C | ≤ 0.5
C4U C27G G63A | ≤ 0.5
C4U C31G G38A C61A G63A | ≤ 0.5
C4U C29U A43U | 0.756
C4U G9A C24G C29G G67A | ≤ 0.5
C4U C24U A43G G51C U54C | ≤ 0.5
C4U G23C C29G C31G | ≤ 0.5
C4U G9A A57G | 0.61
C4U G10A C66U | 0.663
C4U C66U A69U | 0.677
C4U C55G A65G C66G | ≤ 0.5
C4U C33A G68A | ≤ 0.5
C4U C29U | 1
C4U C29G | 0.608
C4U G18A G23C C24G C46G C66G | ≤ 0.5
C4U C24U A36C G63C C66G | ≤ 0.5
C4U G10A C24U A69C | 0.769
C4U G10A C24U A69U | 0.838
C4U C27G A43U C55G | ≤ 0.5
C4U G10C G23A G52A G58A | ≤ 0.5
C4U C24G A42C | ≤ 0.5
C4U C30A G38C C61A | ≤ 0.5

Variant | yeast fitness
C4U G18C G38A A40C | 0.545
C4U C31G C55U G68C | ≤ 0.5
C4U C30U C62A | ≤ 0.5
C4U G10C C31G G50C C66U | ≤ 0.5
C4U G10A C34G A40G U64C | ≤ 0.5
C4U G23C A36C A70U | ≤ 0.5
C4U C29A G38A A69U | ≤ 0.5
C4U G12A C24A C61U | 0.609
C4U C24A U47G | ≤ 0.5
C4U C22G U35C | 0.641
C4U C33A | 0.724
C4U C24G C55G U64A | ≤ 0.5
C4U C24G G58C | ≤ 0.5
C4U G18A A20G G23C C24G C46G | ≤ 0.5
C4U C34A | 0.846
C4U C30U A69U | 0.736
C4U C22G | 0.943
C4U G18A G39C G58C G67A | ≤ 0.5
C4U G12C C27U | 0.535
C4U G6A C61A | ≤ 0.5
C4U C29A C31G A42C A45U A65C | ≤ 0.5
C4U C22A C27U A69U | 0.512
C4U G9A C33G G67A | ≤ 0.5
C4U G9C C61G | ≤ 0.5

Variant | yeast fitness
C4U G17C C22U A37C | ≤ 0.5
C4U G17C U47C C49A | ≤ 0.5
C4U C30G G51C G56U A65G | ≤ 0.5
C4U G6C A14U C24G C66U | ≤ 0.5
C4U C31U G67C | 0.598
C4U C31U A45C C46U | 1.01
C4U C61A | 0.667
C4U C61G | 0.63
C4U G18C C27U C33G A43C A70U | 0.659
C4U C33A G41C C60U A65U A69U | ≤ 0.5
C4U C33A C49U U54G | ≤ 0.5
C4U C29A G41A | ≤ 0.5
C4U G12A C27G C34A C49A C66U | ≤ 0.5
C4U C22G C24U C62G | ≤ 0.5
C4U C30G A36U | 0.563
C4U C61G C62A | ≤ 0.5
C4U C61G C62G | ≤ 0.5
C4U G12C U64C | 0.696
C4U C31G A65U G67C | ≤ 0.5
C4U G9C C61A A69C | ≤ 0.5
C4U C22A U35A C49G G63C | ≤ 0.5
C4U C22U C31U | 0.645
C4U C30U G38A G68C | ≤ 0.5
C4U C49U G58C | 0.782

Variant | yeast fitness
C4U G10C C31G | ≤ 0.5
C4U G12A C24A G67C | ≤ 0.5
C4U G18C G68C | 0.535
C4U C49G | 0.874
C4U G12A C27G C34A C49A C60G C61U | 0.522
C4U C33G A36G G67A G68C | 0.604
C4U C55U U59G | 0.587
C4U G17A C34A A57U | ≤ 0.5
C4U C24A C31A A40U A42C C49A | ≤ 0.5
C4U G10A G39C | 0.627
C4U C22U C34A | 0.548
C4U G9A C22G A42U U64A G67A | 0.58
C4U C30A G39C | 0.598
C4U C66U A70C | 0.83
C4U G10A C24U | 0.98
C4U C29G G38C | 0.621
C4U C46A | 0.841
C4U C46U | 1.01
C4U C27U U32C | 0.615
C4U C30A A65G G67C | ≤ 0.5
C4U G12C A20G U47A C49U A57U C61A | 0.572
C4U G17C G44A C61U | 0.556
C4U C30A U54C | 0.739

Source: the RNAGym collection of RNA variant scans (doi:10.1126/science.aae0568)
